# A selection: hits, their analogues and other compounds. The true share with any hit is near 9%.
# AP ELISA ortho – alternative pathway complement inhibition, orthogonal assay; Human serum alternative complement pathway, LPS-coated ELISA, C3 deposition; tested in compound mixtures; inhibition, % at 5 µM; 0.08% of 62,000 active; AID 1235;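 active = inhibition above 30% in each of the two pooled mixtures holding the compound, so the lower value exceeds 30%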;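 note: 0% = serum in Mg-EGTA without compound and 100% = EDTA serum blank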
#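 Test system: human serum alternative complement pathway, C3 deposition on LPS-coated wells; also added: Plate-bound LPS; doses: 5 µM per compound in ten-compound mixtures; schedule: 1 h at 37 °C; detection: Anti-C3 ELISA, OD 450 nm; evaluation: percent inhibition of C3 deposition onto LPS; repeats: two pool placements per compound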
# M1 agonist – activates the M1 muscarinic receptor; CHO-M1 cells, Fluo-4 calcium fluorescence, agonist mode; stronger effect = higher value; 3% of 64,000 active; AID 626; B-score at 10 µM;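 active = fluorescence rise, raw or as B-score row- and column-corrected plate score, outside the 99.7% band of its plate's samples, either direction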
# mHtt clearance – mutant huntingtin protein clearance; HeLa Exon1htt(103Q)mCFP, aggregate imaging; zero = plate's median compound well; inhibition, % at 1.5 µM; 0.42% of 47,000 active; AID 853;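 active = inhibition of aggregate fluorescence above about 70%, also judged a hit by eye on the cell image, limit read from the data, passing the limit was not always enough; inconclusive = no rule stated for this call; inactive = not judged a hit on image review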;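 note: cells exposed to compound for three days before fixation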
# M1 antag – M1 muscarinic receptor (rat) antagonism | P08482 | CHO-M1 cells, Fluo-4 calcium, ACh EC80 antagonist mode; stronger effect = lower value | B-score at 10 µM | 3.4% of 64,000 active;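 active = calcium fluorescence response, raw or row-and-column corrected B-score, differing from the plate sample mean either way at a set confidence level, mostly lower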
# D1 allo mod – allosterically modulates the human D1 dopamine receptor; P21728; HEK293 D1, CRE-luciferase, dopamine EC30 potentiation; actives deviate in either direction; B-score at 10 µM; 5.9% of 58,000 active; AID 641;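 active = luminescence count or its row- and column-corrected plate score outside the 99.7% band of the plate's sample wells, on either side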
# Target sequence (P21728 whole entry, looked up): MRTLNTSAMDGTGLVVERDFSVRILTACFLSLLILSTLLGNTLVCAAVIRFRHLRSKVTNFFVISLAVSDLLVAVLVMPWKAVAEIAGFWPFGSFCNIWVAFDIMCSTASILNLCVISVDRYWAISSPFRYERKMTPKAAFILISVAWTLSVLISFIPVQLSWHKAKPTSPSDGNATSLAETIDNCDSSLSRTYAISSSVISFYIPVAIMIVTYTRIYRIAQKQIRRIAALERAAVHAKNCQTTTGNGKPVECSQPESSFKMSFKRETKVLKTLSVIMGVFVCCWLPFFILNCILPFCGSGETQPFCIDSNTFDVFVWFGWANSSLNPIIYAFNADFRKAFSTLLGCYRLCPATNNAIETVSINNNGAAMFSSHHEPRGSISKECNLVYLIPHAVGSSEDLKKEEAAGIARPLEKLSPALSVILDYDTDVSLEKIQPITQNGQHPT
# M1 ag confirm – confirmation of rat M1 muscarinic receptor agonists | shares compounds with M1 agonist | CHO-M1 cells, Fluo-4 calcium fluorescence, agonist mode; actives lie on both sides | fluorescence change (max-min) at 10 µM | 19% of 1,700 active;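 active = fluorescence change differs from the solvent-only DMSO control mean at a set confidence level in both duplicate runs; inconclusive = differs from solvent-only control mean in just one of two runs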;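 note: an EC20 dose of acetylcholine follows compound addition during the same imaging run; raw fluorescence intensity difference in instrument units with no normalization to controls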
# M4 agonist ctr – activates rat M4 receptor in counter-screen for M1 agonists. fluorescence change (max-min) at 10 µM. 9% of 1,700 active. shares compounds with M1 agonist. CHO M4/Gqi5 cells, Fluo-4 calcium fluorescence, agonist mode; actives lie on both sides;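 active = fluorescence change differing from the plate's solvent-only control wells at 99.7% confidence in both duplicates, whether higher or lower; inconclusive = differs from solvent controls in only one of two duplicates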
# Starred values were filed as active, the others as inactive; ? = inconclusive; nt = not tested or not shown.
SMILES,AP ELISA ortho,M1 agonist,mHtt clearance,M1 antag,D1 allo mod,M1 ag confirm,M4 agonist ctr
CN1CCN(Cc2nc(N)nc(Nc3ccc4c(c3)OCCO4)n2)CC1,11.3,0.295,-13.9,1.26*,0.0202,nt,nt
CCc1nnc(NC(=O)CCC(=O)N2CCN(CCOc3ccc(C)cc3)CC2)s1,10.7,5.1*,nt,-0.406,nt,-3.62,-25.8
COc1ccc2nc(N3CCC(C)CC3)c(C#N)cc2c1,11.4,4.01*,nt,-1.11,0.903,21.6,?
COc1ccc2c(c1OC)C(=O)N1c3ccccc3C(=O)N(c3ccccc3)C21 (centres undefined),20.0,13.4*,nt,-1.34,nt,?,-37
CC(=O)Nc1cccc(NC(=O)c2oc3ccccc3c2C)c1,15.8,2.3*,nt,-0.294,-1.28,-15.6,-15.1
O=c1oc2cc(O)ccc2c2c1CCCC2,13.7,-0.368,nt,-0.264,1.95,nt,nt
CN(C)CCOc1ccccc1Cc1ccccc1,11.4,32.5*,nt,-6.44*,-4.53,-3.01,-30.4
CSc1ncccc1C(=O)OCC(=O)NC1CCS(=O)(=O)C1 (centres undefined),0.5,1.25,17.3,0.0801,nt,nt,nt
CCCCC(=O)NC1(C(F)(F)F)C(=O)Nc2c1c(=O)n(C)c(=O)n2C (centres undefined),-3.3,-0.291,-15.7,1.51*,-0.297,nt,nt
CCCCN(C)Cc1c(O)ccc2c(-c3ccccc3)cc(=O)oc12,-2.6,8.16*,26.1,-3.83*,nt,-2.73,-20.9
CC1(C)Cc2c(C#N)c(SCCOc3ccccc3)nc(N3CCOCC3)c2CO1,nt,4.13*,nt,-0.327,nt,-9.73,?
COC(=O)C1=C(C)Nc2ncnn2C1c1ccc(C)o1 (centres undefined),-13.0,8.3*,-19.0,0.957,-0.0962,-31,-44
CCN=C1SC(C(=O)Nc2cccc(OCC)c2)CC(=O)N1CC (centres undefined),-1.9,7.6*,nt,-0.411,0.84,-17.6,-14.6
CCC(C)n1c(C)nc2c(c1=O)c1nc3ccccc3nc1n2-c1ccc2c(c1)OCCO2 (centres undefined),-16.6,-0.657,nt,-0.346,-5.27*,nt,nt
O=C(NCCSc1c[nH]c2ccccc12)C1CC1,nt,nt,39.1,nt,nt,nt,nt
O=C(NCC(=O)N(Cc1ccccc1)C(C(=O)NC1CCCC1)c1ccco1)c1ccco1 (centres undefined),-9.1,9.4*,8.9,-1.48,-0.84,-12.3,-57.4
CCN1C(=O)c2cccc3c(NC(=O)c4ccc(S(=O)(=O)N(C)C)cc4)ccc1c23,4.2,0.236,nt,-1.08,0.521,nt,nt
COc1cccc(-c2nc(-c3ccccn3)no2)c1OC,0.0,0.173,54.1,0.213,nt,nt,nt
Cc1cccc(OCCCCCn2ccnc2)c1,3.2,4.53*,-17.2,-0.477,-0.522,37.4,-44.9
CN1/C(=N\O)c2cccc3cccc1c23,-4.4,6.9*,-6.8,-0.5,-0.402,42,-2.88
N=c1c(C(=O)NCc2ccccc2)cc2c(=O)n3ccccc3nc2n1CCCN1CCOCC1,-7.7,0.0948,nt,-1.63,-1.11,nt,nt
Cc1ccc2c(C)nc(NC3=NCN(CCc4ccccc4)CN3)nc2c1,-17.9,0.574,nt,-12.6*,-2.25,nt,nt
Nn1c(=O)c2ccccc2n2c(SCc3ccccc3)nnc12,7.3,-0.239,80.4*,0.316,0.258,nt,nt
CCCCn1c2nc3ccccc3nc2c2c(=O)n(CCC(C)C)cnc21,6.7,0.0391,nt,-1.79,1.66,nt,nt
COC(=O)c1cc2c(=O)n3ccccc3nc2n(Cc2cccnc2)c1=N,-5.9,-0.00173,28.6,-0.238,0.937,nt,nt
SMILES,AP ELISA ortho,M1 agonist,mHtt clearance,M1 antag,D1 allo mod,M1 ag confirm,M4 agonist ctr
Cc1cc(C)n(-c2nc3ccccc3nc2N2CCN(C(=O)c3ccc(Cl)cc3)CC2)n1,15.3,0.852,-4.2,-0.0142,0.587,nt,nt
O=C(OCc1nnc(-c2ccccc2)o1)c1cc(S(=O)(=O)N2CCOCC2)c(Cl)cc1Cl,6.0,-1.08,-55.5,1.53,1.29,nt,nt
CNC(=O)C1CC(=O)N(Cc2ccccc2)C(=Nc2ccc(OC)cc2)S1 (centres undefined),nt,10.3*,nt,-0.819,-0.0263,?,?
COc1nc(OCC#N)nc(N(C)C)n1,nt,nt,44.6,nt,nt,nt,nt
NC(=O)Cn1nnc(-c2ccc(C(F)(F)F)cc2)n1,-8.2,-1.9,44.4,0.532,0.694,nt,nt
CC(/C=C/c1ccc(O)cc1)=N/O,nt,nt,-47.7,nt,nt,nt,nt
CCOC(=O)c1c(C)c(C(=O)N(C)C2CCCCC2)c(C)n1C,2.2,0.423,nt,0.6,-1.21,nt,nt
Cc1cc(C)nc(SCC(=O)N2CCC(C(N)=O)CC2)n1,7.0,2.67*,nt,0.772,-0.02,?,-43.7
O=C(Nc1cccc(F)c1)C1C2C=CC3(CN(CCCN4CCOCC4)C(=O)C13)O2 (centres undefined),-8.7,-0.609,-117.4,-0.109,-0.499,nt,nt
CCN=C1SC(CC(=O)Nc2ccc(N3CCOCC3)cc2)C(=O)N1CC (centres undefined),8.8,2.84*,-21.3,-0.662,1.09,?,-52.1
CCOC(=O)c1c(NC(=O)CSc2nnc(CNc3ccc(F)cc3)o2)sc(C)c1C,13.0,-0.352,38.6,0.28,-4.53*,nt,nt
COc1cccc(-c2csc(N3CCN(C(=O)NC45CC6CC(CC(C6)C4)C5)CC3)n2)c1,nt,nt,54.6,nt,nt,nt,nt
CC(=O)N(Cc1ccccc1)c1ncc2c(n1)c(=O)c(C#N)c1ccccn12,16.0,4*,nt,-0.0292,0.395,64*,38.1
CCn1c(C(=O)N2CCC(C(=O)NCCCSC3CCCCC3)CC2)cc2sccc21,20.1,2.53*,4.0,0.0921,-1.15,-19*,-48.5
Cc1cc(C)n(S(=O)(=O)c2ccc(Cl)c(Cl)c2Cl)n1,5.5,0.198,nt,-0.0587,0.156,nt,nt
COC(=O)c1c(NS(C)(=O)=O)sc2c1CCCC2,8.8,-0.0928,13.8,0.236,nt,nt,nt
COc1ccc(NC(=O)c2ccccc2NC(=O)C2CCCO2)cc1 (centres undefined),-2.6,0.492,66.0,0.975,0.168,nt,nt
Cc1ccc(N(C(C)C(=O)N2CCCCC2)S(C)(=O)=O)cc1C (centres undefined),-7.7,0.449,nt,-0.00438,0.233,nt,nt
COc1nc(C)ccc1-c1noc(-c2ccco2)n1,17.2,nt,-3.1,nt,-1.28*,nt,nt
CCOc1ccc(CC(=O)Nc2c(C(N)=O)oc3ccc(Br)cc23)cc1OCC,16.2,3.13*,nt,-0.332,nt,-19.4,-24.3
O=c1oc2cc(Cl)ccc2n1CSc1nc2ccccc2s1,nt,nt,-9.4,nt,nt,nt,nt

# Bioassay records as filed in PubChem BioAssay.
